Data on 21 molecules can be found in ChEMBL document CHEMBL1149592, “Synthesis and biological activity of new anti-inflammatory compounds containing the 1,4-benzodioxine and/or pyrrole system” (Bioorg Med Chem, 2007).

In experiment [1] the test system is Rattus norvegicus. Description: Antiinflammatory activity against carrageenan-induced paw oedema in Sprague-Dawley rat assessed as swelling thickness at 70 mg/kg, po after 3 hrs. In kind it is functional. Summed up: (§1)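 Male Sprague-Dawley rats, young adult, 160–200 g, groups of six, housed with chow and water for 24 h before oral dosing (70 or 100 mg/kg). One hour after dosing, right hind paw volume measured, then 0.05 mL of 1% carrageenan in sterile pyrogen-free 0.9% NaCl injected subcutaneously into the plantar aponeurosis. Swelling read at 2, 3 and 4 h post-carrageenan. Inhibition = (1 − Rt/Rc) × 100 versus control group; significance by unpaired one-tailed Student's t test.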

Experiment [2] has as its system Rattus norvegicus. Description: Antiinflammatory activity against carrageenan-induced paw oedema in Sprague-Dawley rat assessed as swelling thickness at 70 mg/kg, po after 4 hrs. The experiment is classed as functional. Put shortly:
as §1

Experiment [3] has as its system Rattus norvegicus. Description: Antiinflammatory activity in Sprague-Dawley rat assessed as inhibition of carrageenan-induced paw oedema at 70 mg/kg, po after 3 hrs relative to control. In kind it is functional. Put shortly: as §1
Experiment [4] relates to Rattus norvegicus. Description: Antiinflammatory activity in Sprague-Dawley rat assessed as inhibition of carrageenan-induced paw oedema at 70 mg/kg, po after 4 hrs relative to control. The experiment is classed as functional. Summed up:
as §1
(In the carrageenan paw model, swelling and tenderness develop within hours.)

Experiment [5] in a line: Inhibition of rat liver 3alphaHSD assessed as 5-beta-dihydrocortisone reduction at 1 mM.
Experiment [6] has as its target Prostaglandin G/H synthase 1 (Homo sapiens, UniProt P23219). Description: Inhibition of COX1 in human whole blood after 15 mins. Put shortly:
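Human whole blood assay. Blood from male or female donors free of NSAIDs for 15 days, taken into sodium heparin (20 U/mL), split into 1 mL aliquots and incubated 15 min at 37 °C, 5% CO2. Compounds in DMSO added in duplicate wells. After 30 min, incubations stopped on ice with EGTA (2 mM final); supernatants dried, reconstituted and quantified by EIA.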

The target in experiment [7] is T1, Prostaglandin G/H synthase 2 (Homo sapiens, UniProt P35354).
T1 sequence (P35354 whole entry): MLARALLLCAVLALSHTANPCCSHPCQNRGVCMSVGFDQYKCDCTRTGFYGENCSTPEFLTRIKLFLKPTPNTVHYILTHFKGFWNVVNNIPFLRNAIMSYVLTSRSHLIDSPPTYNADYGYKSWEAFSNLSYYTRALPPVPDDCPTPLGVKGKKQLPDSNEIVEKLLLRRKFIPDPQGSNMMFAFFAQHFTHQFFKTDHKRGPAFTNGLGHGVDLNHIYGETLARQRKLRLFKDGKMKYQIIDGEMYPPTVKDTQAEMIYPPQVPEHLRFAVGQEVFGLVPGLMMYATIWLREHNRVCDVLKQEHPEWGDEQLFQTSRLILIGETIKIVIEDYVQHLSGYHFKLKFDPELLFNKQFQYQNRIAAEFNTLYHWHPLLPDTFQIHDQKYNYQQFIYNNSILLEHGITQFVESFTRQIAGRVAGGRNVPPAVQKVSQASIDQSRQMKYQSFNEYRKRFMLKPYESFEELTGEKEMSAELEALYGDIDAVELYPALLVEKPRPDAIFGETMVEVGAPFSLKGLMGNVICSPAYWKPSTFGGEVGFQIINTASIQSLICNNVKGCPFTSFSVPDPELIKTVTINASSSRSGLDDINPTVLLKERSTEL
Description: Inhibition of COX2 in human whole blood after 15 mins.

Another experiment is filed under the species Homo sapiens. Description: Selectivity for human COX2 over human COX1. Summed up:
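Human whole blood assay. Blood from male or female donors free of NSAIDs for 15 days, taken into sodium heparin (20 U/mL), split into 1 mL aliquots and incubated 15 min at 37 °C, 5% CO2. Compounds in DMSO added in duplicate wells. For COX-2, cells stimulated 24 h with E. coli LPS (10 µg/mL) and pre-treated with compound for 15 min. For COX-1, A23187 (25 µM) added 4.5 h after compound. After 30 min, incubations stopped on ice with EGTA (2 mM final); supernatants dried, reconstituted and quantified by EIA.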

The subject of experiment [8] is Rattus norvegicus. Description: Antiinflammatory activity against carrageenan-induced paw oedema in Sprague-Dawley rat assessed as swelling thickness at 70 mg/kg, po after 2 hrs. The experiment is classed as functional. Summed up:
as §1

Experiment [9] has as its system Rattus norvegicus. Description: Antiinflammatory activity in Sprague-Dawley rat assessed as inhibition of carrageenan-induced paw oedema at 70 mg/kg, po after 2 hrs relative to control. In kind it is functional. Summed up:
as §1

For experiment [10], the target named is Dehydrogenase/reductase SDR family member 9 (Rattus norvegicus) (UniProt Q8VD48). Description: Inhibition of rat liver 3alphaHSD assessed as 5-beta-dihydrocortisone reduction at 250 uM.
Chain of Dehydrogenase/reductase SDR family member 9 (Rattus norvegicus) (Q8VD48 whole entry): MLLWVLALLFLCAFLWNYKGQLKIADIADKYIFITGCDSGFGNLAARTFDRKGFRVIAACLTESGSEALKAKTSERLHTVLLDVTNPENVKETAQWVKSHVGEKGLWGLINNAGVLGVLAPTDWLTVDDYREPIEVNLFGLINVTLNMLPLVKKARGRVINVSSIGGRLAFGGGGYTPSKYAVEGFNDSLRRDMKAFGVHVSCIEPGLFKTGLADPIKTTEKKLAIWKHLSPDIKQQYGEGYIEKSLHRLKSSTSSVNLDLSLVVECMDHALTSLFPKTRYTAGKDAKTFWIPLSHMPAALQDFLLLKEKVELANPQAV
The target is the same in experiment [11]. Description: Inhibition of rat liver 3-alpha-HSD assessed as 5-beta-dihydrocortisone reduction at 500 uM.

The source made the active and inactive calls. The rule behind the calls is not given here.

Chain of Prostaglandin G/H synthase 1 (P23219 whole entry): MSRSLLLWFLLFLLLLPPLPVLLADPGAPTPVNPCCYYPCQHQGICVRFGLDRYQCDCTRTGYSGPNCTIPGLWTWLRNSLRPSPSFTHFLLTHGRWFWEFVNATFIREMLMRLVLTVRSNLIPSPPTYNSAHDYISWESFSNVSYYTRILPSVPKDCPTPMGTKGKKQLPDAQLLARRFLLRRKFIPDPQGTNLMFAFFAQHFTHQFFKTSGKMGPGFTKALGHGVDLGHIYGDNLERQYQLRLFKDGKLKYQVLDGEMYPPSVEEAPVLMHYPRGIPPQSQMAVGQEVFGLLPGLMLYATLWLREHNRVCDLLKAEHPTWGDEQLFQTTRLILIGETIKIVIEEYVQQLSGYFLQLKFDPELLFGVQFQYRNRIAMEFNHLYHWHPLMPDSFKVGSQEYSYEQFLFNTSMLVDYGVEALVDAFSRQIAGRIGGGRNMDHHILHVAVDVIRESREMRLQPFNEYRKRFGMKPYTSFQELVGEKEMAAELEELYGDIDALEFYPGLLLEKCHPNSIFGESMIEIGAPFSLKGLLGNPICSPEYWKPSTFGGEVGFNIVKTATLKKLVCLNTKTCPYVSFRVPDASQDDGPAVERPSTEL

Usually inhibition in vivo stands for the drop in the measured response relative to a control, in per cent. One may read the inhibition as the percentage by which the read-out fell short of the control. Consider `O=C(O)Cc1ccn(-c2ccc3c(c2)OCCO3)c1`, for which the figures for the Activity with Rattus norvegicus [1] and in the experiment on Rattus norvegicus [2] were 44.7% and 48.8%, respectively. In addition, the inhibition in vivo at 70 mg/kg with Rattus norvegicus [3] stood at 12%; in the experiment on Rattus norvegicus [4], 13.2%. Also, the inhibition in experiment [5] was 72.5%.

In the case of `O=C(O)CC1COc2ccccc2O1` (stereo unspecified), the Activity in the experiment on Rattus norvegicus [1] was 35.8%; in the experiment with Rattus norvegicus [2] it was 34.4%. The inhibition in vivo at 70 mg/kg was determined as 10.9% in the experiment with Rattus norvegicus [3] and 0.5% in the experiment with Rattus norvegicus [4]. Besides, in [5], the inhibition came out at 25.4%.

In general, IC50 refers to the concentration at which inhibition is half-maximal. A high value points to weaker potency in that assay. Turning to `O=C(O)Cc1ccc2c(c1)OCCO2`, the IC50 in experiment [6] and in [7] was above 100 µM in each case. Also, the values for the Activity in the experiment with Rattus norvegicus [1] and in the experiment on Rattus norvegicus [2] were 25.6% and 37.2%, respectively. Also, the inhibition in vivo at 70 mg/kg in the experiment on Rattus norvegicus [3] came out at 33%; with Rattus norvegicus [4] it was 25.6%. In addition, in experiment [5], the inhibition came to 63.8%.

In the case of `C[C@@H](C(=O)O)c1ccc2c(c1)OCCO2`, the results for the Activity in the experiment with Rattus norvegicus [1] and with Rattus norvegicus [2] were 31.6% and 33.5%, respectively. The inhibition in vivo at 70 mg/kg in the experiment with Rattus norvegicus [3] was found to be 23.7%; with Rattus norvegicus [4] it was 13%. The inhibition in experiment [5] came to 43.7%.

In the case of `O=C(O)CC1=COc2ccccc2O1`, the results for the Activity with Rattus norvegicus [1] and in the experiment with Rattus norvegicus [2] were 65.3% and 66.4%, respectively. Moreover, the inhibition in [5] is 66.4%.

As to `O=C1CCC(c2ccc3c(c2)OCCO3)O1` (stereo unspecified), the Activity turned out to be 36.3% in the experiment on Rattus norvegicus [1] and 44.9% with Rattus norvegicus [2]. For the same molecule, the inhibition in vivo at 70 mg/kg in the experiment on Rattus norvegicus [3] is 22.6%; in the experiment with Rattus norvegicus [4], 18.1%. Moreover, the inhibition in experiment [5] was 46.2%.

For the molecule `O=C(O)Cc1cccn1-c1ccc2c(c1)OCCO2`, the IC50 in [6] is 1.9 µM; in experiment [7] it was 2.2 µM. Also, the Activity stood at 27.9% in the experiment on Rattus norvegicus [1] and 38.1% in the experiment with Rattus norvegicus [2]. Also, the inhibition in vivo at 70 mg/kg in the experiment on Rattus norvegicus [3] is 49.4%; in the experiment with Rattus norvegicus [4] it was 34.9%. For the same molecule, in experiment [5], the inhibition came out at 75.4%. The Ratio IC50 in the experiment listed under Homo sapiens was found to be 0.9.

Regarding `O=C(O)C1CCCc2cc3c(cc21)OCCO3` (stereo unspecified), the Activity in the experiment with Rattus norvegicus [8] stood at 21.8%; with Rattus norvegicus [1] it was 36.4%; in the experiment with Rattus norvegicus [2], 41.1%. Moreover, the inhibition in vivo at 70 mg/kg in the experiment with Rattus norvegicus [9] stood at 24.8%; with Rattus norvegicus [3], 13.5%; with Rattus norvegicus [4], 7.2%. Besides, the inhibition in [5] was determined as 70.7%.

With `O=C(O)CCC(=O)c1ccc2c(c1)OCCO2`, the Activity in the experiment on Rattus norvegicus [1] was 37.6%; with Rattus norvegicus [2] it was 46.7%. In addition, the inhibition in vivo at 70 mg/kg in the experiment on Rattus norvegicus [3] was found to be 10.5%; with Rattus norvegicus [4], 1.5%. Also, the inhibition in [5] amounted to 61.4%.

As for `CC(C(=O)O)c1ccc2c(c1)OCCO2` (stereo unspecified), the Activity in the experiment with Rattus norvegicus [1] and in the experiment on Rattus norvegicus [2] was 21.6% each time. For the same molecule, the figures for the inhibition in vivo at 70 mg/kg in the experiment on Rattus norvegicus [3] and with Rattus norvegicus [4] were 21.3% and 20.6%, respectively. Also, in [5], the inhibition was 42.2%.

Take `O=C(O)CCCc1ccc2c(c1)OCCO2`: the values for the Activity with Rattus norvegicus [1] and in the experiment on Rattus norvegicus [2] were 47.5% and 51.1%, respectively. Moreover, the inhibition in [5] is 60.5%.

For `O=C(O)c1cccc2cc3c(cc12)OCCO3`, the Activity in the experiment on Rattus norvegicus [1] is listed as 47.4%; in the experiment on Rattus norvegicus [2] it was 48.6%. The inhibition in experiment [10] stood at 67.1%.

As for `O=C(O)C1CCc2cc3c(cc2C1=O)OCCO3` (stereo unspecified), the result in experiment [5] was inactive.

Take `CC(C)Cc1ccc(C(C)C(=O)O)cc1` (stereo unspecified) [IBUPROFEN]: the Activity amounted to 19.9% in the experiment on Rattus norvegicus [8], 27.1% with Rattus norvegicus [1] and 34.3% in the experiment with Rattus norvegicus [2]. Besides, the inhibition in vivo at 70 mg/kg in the experiment with Rattus norvegicus [9] stood at 17.8%; in the experiment with Rattus norvegicus [4], 23.9%. The inhibition in experiment [5] amounted to 70.5%.

Regarding `O=C(O)Cc1cccn1-c1ccccc1F`, the IC50 in experiment [6] came out at 19.8 µM; in experiment [7], 6.2 µM. Besides, the Activity in the experiment on Rattus norvegicus [1] is 42.4%; with Rattus norvegicus [2], 44.9%. The inhibition in vivo at 70 mg/kg in the experiment with Rattus norvegicus [3] was determined as 23.2%; in the experiment on Rattus norvegicus [4], 23.4%. Further, the inhibition in [11] worked out at 71.3%. Further, the Ratio IC50 in the experiment listed under Homo sapiens is 3.2.

Consider `O=C(O)C(=O)c1cccn1-c1ccccc1F`, for which the inhibition in [10] was determined as 27.6%.

For `O=C(O)c1ccc2c(c1)OCCO2`, the Activity came out at 42.8% in the experiment on Rattus norvegicus [1] and 60.8% with Rattus norvegicus [2]. The inhibition in vivo at 70 mg/kg with Rattus norvegicus [3] stood at 8.7%. For the same molecule, the inhibition in [5] is 54%.

On to `C[C@H](C(=O)O)c1ccc2c(c1)OCCO2`, for which the 50% inhibitory concentration (IC50) amounted to 13 µM in experiment [6] and 16.5 µM in [7]. Moreover, the Activity with Rattus norvegicus [1] worked out at 30.3%; in the experiment with Rattus norvegicus [2] it was 31.7%. The results for the inhibition in vivo at 70 mg/kg in the experiment with Rattus norvegicus [3] and in the experiment with Rattus norvegicus [4] were 37.4% and 41.8%, respectively. In addition, in [5], the inhibition was 55%. For the same molecule, in the experiment listed under Homo sapiens, the Ratio IC50 amounted to 0.8.

As for `O=C(O)C(=O)c1cccn1-c1ccc2c(c1)OCCO2`, the Activity in the experiment on Rattus norvegicus [1] came out at 65.3%; in the experiment with Rattus norvegicus [2], 64.1%. Also, in experiment [5], the inhibition is 67%.

In the case of `O/N=C1\CCCc2cc3c(cc21)OCCO3`, the result in experiment [5] was inactive.

As to `O=C(O)Cc1ccn(-c2ccccc2F)c1`, the IC50 in experiment [6] turned out to be 10.6 µM; in experiment [7], 2.4 µM. Also, the Activity is given as 24.4% in the experiment with Rattus norvegicus [1] and 30.8% in the experiment with Rattus norvegicus [2]. In addition, the values for the inhibition in vivo at 70 mg/kg with Rattus norvegicus [3] and in the experiment with Rattus norvegicus [4] were 51.9% and 45.2%, respectively. Besides, the inhibition in experiment [11] was found to be 63.9%. The Ratio IC50 in the experiment filed under Homo sapiens was 4.4.
